Tests used:
Dipeptidyl peptidase 2 = Dipeptidyl peptidase 2 (Homo sapiens, UniProt Q9UHL4); test: Inhibitory concentration against quiescent cell proline peptidase
Dipeptidyl peptidase 4 = Dipeptidyl peptidase 4 (Homo sapiens, UniProt P27487); test: Inhibitory concentration against Dipeptidylpeptidase IV
[1] = Clearance in rat; format: ADME, organism-based; settings: in vivo
How it was run: (§1)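 Male Sprague-Dawley rats given compound intravenously at 1 mg/kg and orally at 2 mg/kg; plasma drug concentrations measured by LC/MS/MS.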

[2] = Bioavailability in rat; format: ADME, organism-based; settings: in vivo; how it was run: as §1

Dipeptidyl peptidase 4, sequence (P27487 whole entry): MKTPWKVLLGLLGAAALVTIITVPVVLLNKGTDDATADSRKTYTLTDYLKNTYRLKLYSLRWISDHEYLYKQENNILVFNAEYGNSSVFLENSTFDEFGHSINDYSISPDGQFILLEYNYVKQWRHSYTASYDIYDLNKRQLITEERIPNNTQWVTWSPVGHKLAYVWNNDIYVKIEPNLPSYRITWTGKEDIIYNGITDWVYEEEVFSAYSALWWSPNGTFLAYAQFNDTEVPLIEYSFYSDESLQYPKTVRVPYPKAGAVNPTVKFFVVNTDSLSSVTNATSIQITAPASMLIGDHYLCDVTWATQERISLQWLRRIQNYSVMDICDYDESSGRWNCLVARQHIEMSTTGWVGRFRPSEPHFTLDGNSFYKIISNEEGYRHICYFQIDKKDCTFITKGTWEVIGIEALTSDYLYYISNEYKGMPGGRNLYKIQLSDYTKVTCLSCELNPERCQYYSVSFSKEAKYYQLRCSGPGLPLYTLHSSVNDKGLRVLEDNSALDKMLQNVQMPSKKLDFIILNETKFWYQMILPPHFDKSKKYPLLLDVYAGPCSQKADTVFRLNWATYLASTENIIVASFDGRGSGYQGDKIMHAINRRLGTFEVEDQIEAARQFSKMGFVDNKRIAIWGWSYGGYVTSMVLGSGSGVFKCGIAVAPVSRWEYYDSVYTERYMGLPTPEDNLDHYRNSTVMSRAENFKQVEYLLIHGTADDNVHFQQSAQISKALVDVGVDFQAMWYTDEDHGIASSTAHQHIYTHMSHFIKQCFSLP

CS(=O)(=O)Nc1cccc(NC(=O)CN2CCN(C(=O)C[C@H](N)Cc3ccc(F)c(F)c3)[C@H](Cc3ccccc3)C2)c1
IC50 (Dipeptidyl peptidase 2): 0.64 µM
IC50 (Dipeptidyl peptidase 4): 0.03 µM

CS(=O)(=O)Nc1cccc(NC(=O)CN2CCN(C(=O)C[C@@H](N)Cc3ccc(F)c(F)c3)C(Cc3ccccc3)C2)c1 (some centres undefined)
IC50 (Dipeptidyl peptidase 2): 15 µM
IC50 (Dipeptidyl peptidase 4): 36 µM

N[C@@H](CC(=O)N1CCNCC1)Cc1ccccc1F
IC50 (Dipeptidyl peptidase 2): > 100 µM
IC50 (Dipeptidyl peptidase 4): 3.7 µM

NC(=O)CN1CCN(C(=O)C[C@H](N)Cc2ccccc2F)[C@H](Cc2ccccc2)C1
IC50 (Dipeptidyl peptidase 2): 66 µM
IC50 (Dipeptidyl peptidase 4): 0.114 µM

N[C@@H](CC(=O)N1CCNC[C@H]1Cc1ccccc1)Cc1ccccc1F
IC50 (Dipeptidyl peptidase 2): > 100 µM
IC50 (Dipeptidyl peptidase 4): 0.139 µM

N[C@@H](CC(=O)N1CCN(Cc2ccccc2)C[C@H]1Cc1ccccc1)Cc1ccccc1F
IC50 (Dipeptidyl peptidase 2): 15 µM
IC50 (Dipeptidyl peptidase 4): 0.405 µM

CS(=O)(=O)Nc1cccc(NC(=O)CN2CCN(C(=O)C[C@H](N)Cc3ccc(F)c(F)c3)C(Cc3ccccc3)C2)c1 (some centres undefined)
IC50 (Dipeptidyl peptidase 2): 0.45 µM
IC50 (Dipeptidyl peptidase 4): 0.044 µM

N[C@@H](CC(=O)N1CCNC[C@H]1Cc1ccc(F)cc1)Cc1ccccc1F
IC50 (Dipeptidyl peptidase 2): > 100 µM
IC50 (Dipeptidyl peptidase 4): 0.166 µM

N[C@@H](CC(=O)N1CCNC[C@H]1Cc1ccccc1)Cc1cc(F)ccc1F
IC50 (Dipeptidyl peptidase 2): 65 µM

CS(=O)(=O)Nc1cccc(NC(=O)CN2CCN(C(=O)C[C@H](N)Cc3ccccc3)C(Cc3ccccc3)C2)c1 (some centres undefined)
IC50 (Dipeptidyl peptidase 2): 7.7 µM

CC(C)[C@@H]1CNCCN1C(=O)C[C@H](N)Cc1ccccc1F
IC50 (Dipeptidyl peptidase 2): 50 µM
IC50 (Dipeptidyl peptidase 4): 0.922 µM

N[C@@H](CC(=O)N1CCNC[C@H]1Cc1cccnc1)Cc1ccccc1F
IC50 (Dipeptidyl peptidase 2): > 100 µM
IC50 (Dipeptidyl peptidase 4): 0.155 µM

N[C@@H](CC(=O)N1CCNC[C@H]1Cc1cscn1)Cc1ccccc1F
IC50 (Dipeptidyl peptidase 2): > 100 µM
IC50 (Dipeptidyl peptidase 4): 0.143 µM

C[C@@H]1CNCCN1C(=O)C[C@H](N)Cc1ccccc1F
IC50 (Dipeptidyl peptidase 2): > 100 µM
IC50 (Dipeptidyl peptidase 4): 1.6 µM

CS(=O)(=O)Nc1cccc(NC(=O)CN2CCN(C(=O)C[C@H](N)Cc3ccc(F)c(F)c3)[C@@H](Cc3ccccc3)C2)c1
IC50 (Dipeptidyl peptidase 2): 0.28 µM
IC50 (Dipeptidyl peptidase 4): 1.1 µM

CS(=O)(=O)Nc1cccc(NC(=O)CN2CCN(C(=O)C[C@H](N)Cc3ccccc3F)[C@H](Cc3ccccc3)C2)c1
clearance [1]: 130 mL/min/kg
bioavailability [2]: < 1%

N[C@@H](CC(=O)N1CCNC[C@H]1c1ccc(F)cc1)Cc1ccccc1F
IC50 (Dipeptidyl peptidase 2): 23 µM
IC50 (Dipeptidyl peptidase 4): 0.61 µM

N[C@@H](CC(=O)N1CCOC[C@H]1Cc1ccccc1)Cc1ccccc1F
IC50 (Dipeptidyl peptidase 2): > 100 µM
IC50 (Dipeptidyl peptidase 4): 0.108 µM

CS(=O)(=O)Nc1cccc(NC(=O)CN2CCN(C(=O)C[C@@H](N)Cc3ccccc3)C(Cc3ccccc3)C2)c1 (some centres undefined)
IC50 (Dipeptidyl peptidase 2): 19 µM

CN1CCN(C(=O)C[C@H](N)Cc2ccccc2F)[C@H](Cc2ccccc2)C1
IC50 (Dipeptidyl peptidase 2): > 100 µM
IC50 (Dipeptidyl peptidase 4): 0.225 µM

N[C@@H](CC(=O)N1CCCC[C@H]1Cc1ccccc1)Cc1ccccc1F
IC50 (Dipeptidyl peptidase 2): > 100 µM
IC50 (Dipeptidyl peptidase 4): 1.04 µM

— ChEMBL document CHEMBL1137854, “Substituted piperazines as novel dipeptidyl peptidase IV inhibitors” (Bioorg Med Chem Lett, 2004)
